Source: PubChem (Broad Institute)
This is a sample that favours compounds with a hit; in the whole collection about 1.5% have one here.
Cneo AK release – Cryptococcus neoformans cell lysis inducers, primary screen, AK release luminescence, single concentration. C. neoformans lysis, adenylate kinase release luminescence, 4 h; normalised: neutral wells 0, clomiphene wells 100. 0.2% of 360,000 active. lysis activity, % at 15 µM. AID 651654, 2012;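 active means mean lysis activity across replicates of at least 80%, whatever share of replicates individually reach that level; inactive means mean lysis activity below 80%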
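Material: C. neoformans cells; Schedule: 4 h static compound exposure, 37 °C, read 1 h post-reagent; Measured by: adenylate kinase release luminescence; Read-out: signal increase indicating cell lysis; Controls: Clomiphene as positive lysis control.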
PGC1a acetyl inh – inhibitors of PGC1a acetylation signal, primary screen, cell-based, U2OS, AlphaScreen, inhibitor mode; AlphaScreen anti-acetyl-lysine; with virally co-expressed GCN5 acetyltransferase; inhibition, % at 15.6 µM; 0.17% of 350,000 active; AID 651687, 2012;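 active means every replicate shows inhibition of at least 40%; inconclusive means mean inhibition at least 40% but some replicate below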;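 further: 0% = neutral control wells and 100% = positive control wells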
MITF act – activators of MITF-driven TRPM1 promoter reporter, primary screen, cell-based, SK-MEL-5, luciferase, single point; SK-MEL-5 TRPM1-promoter luciferase, 24 h; % of positive control, neutral wells = 0; activation, % at 12.5 µM; 0.75% of 300,000 active;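 active means mean activation of at least 80% with every replicate also reaching 80%; inconclusive means mean reaches 80% but some replicate falls short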;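 further: 0% = neutral control wells and 100% = parthenolide positive control wells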
Wnt act – Wnt/beta-catenin pathway activators, primary screen, cell-based, plate reader, single point; Wnt/beta-catenin reporter cell assay, activator; activation, % at 9.35 µM; 1.2% of 300,000 active; in the data active means activation above about 30%, passing the limit was not always enough; inconclusive means no clear call, values can overlap the other calls;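 further: 0% = neutral control wells and 100% = positive control wells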
* hit, by the source's call; ! = not active in a repeat.

COc1ccc(-c2csc(-c3cccs3)n2)c(OC)c1 was read as Cneo AK release -3, MITF act 45 and Wnt act 4.
For [O-]/[N+](=C/c1ccc(F)cc1)c1ccc(Cl)cc1 the results were Cneo AK release 2, PGC1a acetyl inh 17 and MITF act 50.
For Cc1cc(=O)oc2cc(NC(=O)c3ccccc3Cl)ccc12 the results were Cneo AK release 0, PGC1a acetyl inh -2, MITF act 98* and Wnt act inconclusive.
`C[C@H](CO)N1C[C@H](C)[C@H](CN(C)C(=O)C2CCCCC2)Oc2cc(C3=CCCC3)ccc2S1(=O)=O` gave Cneo AK release -4 and PGC1a acetyl inh 5.
COC(=O)C(C)N1C(=O)S/C(=C\c2cc(C)n(-c3ccccn3)c2C)C1=O (configuration not stated) was read as Cneo AK release -8, PGC1a acetyl inh 5 and MITF act 40.
COc1ccc(C(=O)Nn2c(SCc3cccc([N+](=O)[O-])c3)nc3ccccc3c2=O)cc1 was read as Cneo AK release -1, PGC1a acetyl inh 6 and MITF act -5.
`Cc1ccnc(NC(=O)c2ccc([N+](=O)[O-])s2)c1` gave Cneo AK release -4, MITF act -27 and Wnt act 42*.
`Cc1cc(C(=O)COC(=O)c2ccc(N)c([N+](=O)[O-])c2)c(C)n1Cc1ccc2c(c1)OCO2` gave Cneo AK release -6, PGC1a acetyl inh 0, MITF act 77 and Wnt act 37*.
Screening N/C(=N\OC(=O)Cc1cccc2ccccc12)c1ccccn1 returned Cneo AK release -3, PGC1a acetyl inh -6, MITF act 79 and Wnt act 42*.
Screening O=C(Nc1ccc(Cl)cc1)c1cc(-c2cccs2)on1 returned Cneo AK release -2, PGC1a acetyl inh -4, MITF act 73 and Wnt act 0.
Screening c1ccc(-c2ccc3sccc3n2)cc1 returned Cneo AK release 0, PGC1a acetyl inh 2, MITF act 116* and Wnt act 48*.
`O=C(Nc1ccc(CN2CCOCC2)cc1)c1ccc(Cl)cc1` gave Cneo AK release -1, MITF act 47 and Wnt act 12.
COc1ccc(S(=O)(=O)N(CCc2ccccc2)CC(=O)N/N=C/c2ccc3c(c2)OCO3)cc1 was read as MITF act 4 and Wnt act -3.
Screening Cc1ccc(S(=O)(=O)Nc2ccc3c(c2)C(=O)N([C@@H](C)CO)C[C@H](C)[C@@H](CN(C)S(=O)(=O)c2ccc(Cl)cc2)OCCCC[C@@H](C)O3)cc1 returned Cneo AK release -1 and PGC1a acetyl inh -9.
For COc1ccc(OC)c(CNS(=O)(=O)c2cc(-c3cc(C)no3)ccc2OC)c1 the results were Cneo AK release -1, PGC1a acetyl inh 51*, MITF act 4 and Wnt act -1.
`Cc1cc(O)c(C(=O)/C=C/c2ccccc2)c(=O)o1` gave Cneo AK release 3, MITF act -6 and Wnt act 12.
`COCCC1CCCCN1C(=O)c1ccc2nc(Cc3ccccc3F)oc2c1` (configuration not stated) gave Cneo AK release -2, PGC1a acetyl inh 6, MITF act 134* and Wnt act 13.
For COc1ccc(-c2noc(-c3cccs3)n2)cc1OC the results were PGC1a acetyl inh 10 and Wnt act 60*.
Screening O=C1COc2ccc(OCc3ccc(F)cc3)cc21 returned Cneo AK release -12, PGC1a acetyl inh 0 and MITF act 90*.
Screening C[C@@H]1CN([C@@H](C)CO)C(=O)c2cc(NC(=O)CCCN(C)C)ccc2O[C@@H](C)CCCCO[C@@H]1CN(C)Cc1ccc(C(F)(F)F)cc1 returned Cneo AK release 60 and PGC1a acetyl inh 110*.
O=C(CCc1ccccc1)Nc1ccc(NC(=O)c2ccco2)nc1 was read as Cneo AK release -2, PGC1a acetyl inh -9, MITF act inconclusive and Wnt act 36*.
CN1CCN(Cc2cc(Cl)c3cccnc3c2OC(=O)c2cccs2)CC1 was read as Cneo AK release -4, MITF act -29 and Wnt act 62*.
Screening CC(=O)Oc1ccc2c(=O)c(-c3ccccc3)coc2c1 returned PGC1a acetyl inh 2, MITF act 63 and Wnt act 41*.
COc1ccc(Br)c(C(=O)Nc2nc3ccccc3[nH]2)c1 was read as Cneo AK release 4, PGC1a acetyl inh -3, MITF act 92* and Wnt act 6.
Cc1noc(C)c1NC(=O)N[C@@H]1CC[C@@H](CC(=O)Nc2ccc(-c3ccccc3)cc2)O[C@@H]1CO was read as Cneo AK release 1 and PGC1a acetyl inh 8.
Screening C[C@H]1CN([C@@H](C)CO)C(=O)c2cc(NC(=O)c3ccncc3)ccc2O[C@@H]1CN(C)C(=O)Nc1ccc2c(c1)OCO2 returned Cneo AK release -3 and PGC1a acetyl inh -8.
C/C(=N\OC(=O)c1ccccc1)c1cc(-c2ccc(Cl)cc2)no1 was read as Cneo AK release -3, PGC1a acetyl inh 12 and MITF act 65.
CN(C)CC(=O)N[C@H]1CC[C@@H](CC(=O)NCc2ccc(Cl)cc2)O[C@H]1CO was read as Cneo AK release 0 and PGC1a acetyl inh -7.
CC(C)NC(=O)N(C)C[C@@H]1Oc2c(NS(=O)(=O)c3ccccc3)cccc2C(=O)N([C@H](C)CO)C[C@H]1C was read as Cneo AK release 1 and PGC1a acetyl inh -4.
`COc1ccc2c3c([nH]c2c1)[C@@H](CO)NCC31CCN(Cc2ccc(F)cc2)CC1` gave PGC1a acetyl inh 5.
`C[C@@H]1CN([C@@H](C)CO)C(=O)c2cc(NC(=O)CCCN(C)C)ccc2O[C@H]1CN(C)Cc1ccncc1` gave PGC1a acetyl inh 4.
Screening O=C(NCc1nc2ccccc2[nH]1)C1=C[C@H](C2CC2)C[C@H](OCc2ccc(CO)cc2)O1 returned Cneo AK release 81*!, PGC1a acetyl inh 4, MITF act -8 and Wnt act -1.
CC(=O)Nc1ccc(NC(=O)c2cc(=O)c3ccccc3o2)cc1 was read as Cneo AK release 0, PGC1a acetyl inh inconclusive, MITF act 30 and Wnt act 3.
`CC(C)(C)C(=O)N/C(N)=N/c1nc2ccccc2o1` gave Cneo AK release -4, PGC1a acetyl inh -5, MITF act inconclusive and Wnt act 65*.
`Cc1cc(C)cc(NC(=O)c2ccc3c(c2)CCN3S(C)(=O)=O)c1` gave Cneo AK release 0, PGC1a acetyl inh -8, MITF act 22 and Wnt act 3.
For O=c1oc2ccc3ccccc3c2cc1-c1nc2ccccc2o1 the results were Cneo AK release -2, PGC1a acetyl inh 7 and MITF act 8.
